Assay outcomes deposited in PubChem by The Scripps Research Institute Molecular Screening Center.
NPY2 pot ag – potentiators or agonists of human neuropeptide Y receptor Y2; cells expressing NPY-Y2, potentiator/agonist read-out; activation, % at 3.6 µM; hit rate 0.45% among 220,000; AID 1359; in the data active = activation above about 27%;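 note: cells stimulated with NPY near EC25 plus isoproterenol at EC100; 0% = vehicle plus submaximal agonist and 100% = vehicle plus saturating agonist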
Target sequence (P49146 whole entry, looked up): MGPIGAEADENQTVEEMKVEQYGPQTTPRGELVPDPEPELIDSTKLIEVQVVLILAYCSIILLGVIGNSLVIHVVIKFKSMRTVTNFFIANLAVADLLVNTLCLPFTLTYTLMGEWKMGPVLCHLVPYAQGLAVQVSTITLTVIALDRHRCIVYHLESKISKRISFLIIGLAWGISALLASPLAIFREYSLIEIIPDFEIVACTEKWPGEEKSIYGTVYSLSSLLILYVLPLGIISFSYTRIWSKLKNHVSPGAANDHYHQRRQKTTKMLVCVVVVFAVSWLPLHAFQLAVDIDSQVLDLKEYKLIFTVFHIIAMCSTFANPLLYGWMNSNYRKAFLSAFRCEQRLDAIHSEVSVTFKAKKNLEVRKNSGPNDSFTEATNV
NPY Y1 blocker – antagonists of human neuropeptide Y receptor Y1; P25929; HEK293-CNG Y1 cells, membrane potential fluorescence; NPY at EC95, then isoproterenol; inhibition, % at 3.6 µM; hit rate 1% among 200,000; AID 1040;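 active = inhibition above the campaign mean inhibition of all tested compounds plus 3 SD, cut at about 20% in these data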;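 note: 0% = DMSO wells given NPY plus isoproterenol and 100% = isoproterenol alone without NPY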
Target sequence (P25929 whole entry, looked up): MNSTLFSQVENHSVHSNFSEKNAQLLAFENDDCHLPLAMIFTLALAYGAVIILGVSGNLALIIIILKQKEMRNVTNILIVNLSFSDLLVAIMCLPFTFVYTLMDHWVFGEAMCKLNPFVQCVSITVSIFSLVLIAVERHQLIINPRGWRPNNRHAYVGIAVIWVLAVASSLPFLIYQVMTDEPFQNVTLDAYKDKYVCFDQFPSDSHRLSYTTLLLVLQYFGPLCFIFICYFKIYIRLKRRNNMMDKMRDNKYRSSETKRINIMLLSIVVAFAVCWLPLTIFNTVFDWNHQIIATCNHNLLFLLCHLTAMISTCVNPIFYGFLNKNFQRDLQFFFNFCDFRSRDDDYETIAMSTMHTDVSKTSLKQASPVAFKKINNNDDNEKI
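Test system – HEK293 Y1/CNG channel cell line · Also added – NPY agonist 25 nM, then isoproterenol 1 µM plus Ro 20-1724 25 µM · Compound dosing – one concentration, 3.6 µM, in 0.4% DMSO · Schedule – compound incubation 1 h at room temperature, readout 45 min post-stimulation · Technique – fluorescence, membrane potential probe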
NPY Y2 blocker – blocks the human neuropeptide Y Y2 receptor. P49146. NPY-Y2 expressing cells, antagonist mode. inhibition, % at 2.7 µM. hit rate 0.99% among 140,000. AID 793; in the data active = inhibition above about 17%;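 note: 0% = vehicle with agonist challenge and 100% = reference antagonist with challenge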
NPY-Y1 PAM-ag – potentiators or agonists of human neuropeptide Y receptor Y1; P25929; NPY-Y1 expressing cells, potentiator/agonist activation; activation, % at 3.6 µM; hit rate 0.37% among 220,000; AID 1304; in the data active = activation above about 33%, passing the limit was not always enough;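 note: cells stimulated with NPY at EC10 then isoproterenol at EC100; 0% = low agonist plus stimulus and 100% = saturating agonist plus stimulus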
NPY-Y1 pot conf – human NPY-Y1 potentiation or agonism, confirmation | activation, % at 3.6 µM | AID 1546 | cell-based NPY-Y1 potentiator/agonist assay | hit rate 20% among 280 | shares compounds with NPY-Y1 PAM-ag; in the data active = activation above about 45%;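 note: cells challenged with NPY at its EC10 plus isoproterenol stimulus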
NPY-Y2 counter – potentiates or activates NPY-Y2, counter-screen for NPY-Y1 hits. shares compounds with NPY-Y1 PAM-ag. HEK293-CNG cells, membrane-potential fluorescence (FLIPR), 1536-well. activation, % at 3.6 µM. hit rate 20% among 280; in the data active = activation above about 33%
NPY-Y1 agonist – human NPY-Y1 agonism as potentiator counter-screen. HEK293 Y1-CNGC, membrane potential fluorescence, agonist mode. activation, % at 3.6 µM. AID 1697. hit rate 50% among 280. shares compounds with NPY-Y1 PAM-ag;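 active = percent activation above the mean of DMSO-only control wells plus 3 SD of those wells, cut at about 18% in these data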;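 note: cells challenged with isoproterenol plus Ro 20-1724 with no NPY in test wells; Y1 agonism lowers isoproterenol-driven cAMP and reduces probe fluorescence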
NPY-Y2 ag – counter-screen for NPY-Y1 potentiators or agonists: agonists of NPY-Y2. shares compounds with NPY-Y1 PAM-ag. HEK293 Y2-CNGC, membrane potential fluorescence, agonist mode. activation, % at 3.6 µM. hit rate 67% among 280;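 active = activation above the solvent-only control wells' mean plus 3 SD, cut at about 11% in these data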;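 note: 0% = DMSO with isoproterenol and 100% = 40 nM NPY maximal response; agonism lowers cAMP so well fluorescence drops in active wells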
CNGC inh 2 – blocks cyclic nucleotide gated channel in NPY-Y1 counter-screen; shares compounds with NPY-Y1 PAM-ag; HEK293-CNG parental, isoproterenol cAMP, membrane potential fluorescence; inhibition, % at 3.6 µM; hit rate 42% among 280; AID 1704;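 active = inhibition above the mean of stimulated solvent-only control wells plus 3 SD, cut at about 22% in these data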;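 note: 0% = isoproterenol-stimulated DMSO wells and 100% = unstimulated DMSO wells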
Starred values were filed as active, the others as inactive. In the library only some 1.9% were active in any assay of this set; here they are far more common.

How did CC1CCC(C(C)C)C(OCC(O)CNC(C)c2ccccc2)C1 (stereo not given) do in these assays?
NPY2 pot ag: 17.0; NPY Y1 blocker: 6.5; NPY-Y1 PAM-ag: 43.0*; NPY-Y1 pot conf: 31.8; NPY-Y2 counter: 38.5*; NPY-Y1 agonist: 45.5*; NPY-Y2 ag: 42.4*; CNGC inh 2: 13.6

What do the screens show for `Nc1ccccc1Nc1ccccc1`?
NPY2 pot ag: 29.1; NPY Y1 blocker: -7.7; NPY Y2 blocker: -1.0; NPY-Y1 PAM-ag: 38.0*; NPY-Y1 pot conf: 28.1; NPY-Y2 counter: 11.2; NPY-Y1 agonist: 8.9; NPY-Y2 ag: 9.8; CNGC inh 2: 24.2*

What do the screens show for `CCc1ccccc1NC(=S)/N=C(\N)Nc1nc(C)c2cc(C)ccc2n1`?
NPY2 pot ag: -13.4; NPY Y1 blocker: 10.5; NPY Y2 blocker: 4.6; NPY-Y1 PAM-ag: 2.8

How did CCCCC(=O)Nc1ccc(C(=O)Nc2ccc(S(=O)(=O)Nc3ccc(C)cc3)cc2)cc1 do in these assays?
NPY2 pot ag: 21.5; NPY Y1 blocker: -11.4; NPY Y2 blocker: -5.4; NPY-Y1 PAM-ag: 59.5*; NPY-Y1 pot conf: 19.9; NPY-Y2 counter: 15.6; NPY-Y1 agonist: 10.3; NPY-Y2 ag: 16.5*; CNGC inh 2: 14.9

What do the screens show for `O=C(Nc1cccc2c1CCCC2)c1ccc(Cl)c([N+](=O)[O-])c1`?
NPY2 pot ag: 12.8; NPY Y1 blocker: 4.0; NPY Y2 blocker: 4.0; NPY-Y1 PAM-ag: 12.6

Results for Cc1ccc(-n2c(-c3ccncc3)n[nH]c2=S)c(C)c1 ?
NPY2 pot ag: 1.9; NPY Y1 blocker: -1.8; NPY-Y1 PAM-ag: 12.1

What do the screens show for `COc1ccc(-c2nc(CN3CCCC(C(=O)NC4CCCC4)C3)c(C)o2)cc1` (stereo not given)?
NPY2 pot ag: -12.1; NPY Y1 blocker: -0.2; NPY Y2 blocker: 2.5; NPY-Y1 PAM-ag: 58.8*; NPY-Y1 pot conf: -4.6; NPY-Y2 counter: -1.1; NPY-Y1 agonist: -3.1; NPY-Y2 ag: 7.5; CNGC inh 2: -1.4

Results for CCCC(=O)c1ccc(N2CCN(C(=O)c3ccccc3Br)CC2)c(F)c1 ?
NPY2 pot ag: 8.1; NPY Y1 blocker: -19.1; NPY Y2 blocker: 4.6; NPY-Y1 PAM-ag: 34.4*; NPY-Y1 pot conf: -27.3; NPY-Y2 counter: 0.0; NPY-Y1 agonist: -10.7; NPY-Y2 ag: -2.1; CNGC inh 2: -1.2

What do the screens show for `O=C(Nc1ccccc1N1CCCCC1)c1ccc(Cl)c([N+](=O)[O-])c1`?
NPY2 pot ag: 9.5; NPY Y1 blocker: -9.6; NPY-Y1 PAM-ag: 50.6*; NPY-Y1 pot conf: 45.0*; NPY-Y2 counter: 38.5*; NPY-Y1 agonist: 29.5*; NPY-Y2 ag: 37.8*; CNGC inh 2: 34.3*

What do the screens show for `O=C(Nc1cccnc1)c1ccc(COc2cc(Cl)ccc2Cl)o1`?
NPY2 pot ag: 5.9; NPY Y1 blocker: -9.7; NPY Y2 blocker: 2.0; NPY-Y1 PAM-ag: 54.4*; NPY-Y1 pot conf: 17.9; NPY-Y2 counter: 7.7; NPY-Y1 agonist: 14.3; NPY-Y2 ag: 16.2*; CNGC inh 2: 18.4

What do the screens show for `CCCC(=O)Nc1ccc(NC(=O)CCc2ccccc2)cn1`?
NPY2 pot ag: 16.5; NPY Y1 blocker: -5.4; NPY Y2 blocker: 3.0; NPY-Y1 PAM-ag: 52.3*; NPY-Y1 pot conf: -1.3; NPY-Y2 counter: 0.5; NPY-Y1 agonist: -7.5; NPY-Y2 ag: 5.7; CNGC inh 2: 3.3

What do the screens show for `COc1nccnc1NS(=O)(=O)c1ccc(NS(=O)(=O)c2ccc(NC(C)=O)cc2)cc1`?
NPY2 pot ag: -3.2; NPY Y1 blocker: -1.4; NPY Y2 blocker: 3.0; NPY-Y1 PAM-ag: 81.1*; NPY-Y1 pot conf: 5.1; NPY-Y2 counter: -1.4; NPY-Y1 agonist: 2.6; NPY-Y2 ag: 8.5; CNGC inh 2: 12.7

Results for COc1ccc(OC)c(S(=O)(=O)NC(N)=NCCc2ccccc2OC)c1 ?
NPY2 pot ag: -7.1; NPY Y1 blocker: 3.3; NPY-Y1 PAM-ag: 2.0

Results for O=c1c2ccccc2nc(-c2ccccc2)n1CCN1CCOCC1 ?
NPY2 pot ag: 18.9; NPY Y1 blocker: 0.1; NPY Y2 blocker: -1.2; NPY-Y1 PAM-ag: 2.9

What do the screens show for `Oc1ccccc1Cn1c(-c2ccccc2O)nc2ccccc21`?
NPY2 pot ag: 30.5; NPY Y1 blocker: -11.8; NPY Y2 blocker: -6.7; NPY-Y1 PAM-ag: 38.7*; NPY-Y1 pot conf: 31.6; NPY-Y2 counter: 25.2; NPY-Y1 agonist: 27.3*; NPY-Y2 ag: 25.9*; CNGC inh 2: 20.3

Results for Fc1cc(NC(=S)NCc2ccc(CNC(=S)Nc3ccc(Cl)c(F)c3)cc2)ccc1Cl ?
NPY2 pot ag: 43.9; NPY-Y1 PAM-ag: 52.0*; NPY-Y1 pot conf: 70.6*; NPY-Y2 counter: 51.4*; NPY-Y1 agonist: 54.9*; NPY-Y2 ag: 57.3*; CNGC inh 2: 54.8*

What do the screens show for `CCCOc1ccc(C(=O)O/N=C(\CC)c2ccc(C)cc2)cc1`?
NPY2 pot ag: -10.5; NPY Y1 blocker: 0.7; NPY Y2 blocker: 10.0; NPY-Y1 PAM-ag: -4.4

Results for COc1ccc(NS(=O)(=O)c2cc(N/C(=N\S(=O)(=O)c3ccccc3)c3ccc(F)cc3)ccc2Cl)cc1 ?
NPY2 pot ag: 22.7; NPY Y1 blocker: -2.3; NPY Y2 blocker: 7.5; NPY-Y1 PAM-ag: 39.2

How did Cc1ccc(O)c(N=Nc2ccc(S(=O)(=O)N3CCCC3)cc2)c1 do in these assays?
NPY2 pot ag: 35.2; NPY-Y1 PAM-ag: 45.0*; NPY-Y1 pot conf: 45.1*; NPY-Y2 counter: 32.0; NPY-Y1 agonist: 29.9*; NPY-Y2 ag: 42.3*; CNGC inh 2: 27.0*

How did CC1CCN(CC(O)COC2CC(C)CCC2C(C)C)CC1 (stereo not given) do in these assays?
NPY2 pot ag: -4.4; NPY Y1 blocker: 10.1; NPY-Y1 PAM-ag: 41.3*; NPY-Y1 pot conf: 3.9; NPY-Y2 counter: 5.4; NPY-Y1 agonist: -7.2; NPY-Y2 ag: 15.7*; CNGC inh 2: -9.4

What do the screens show for `CN(C)c1nc(NCc2ccccc2)nc(SCC(=O)Nc2ccccc2)n1`?
NPY2 pot ag: -24.5; NPY Y1 blocker: 6.8; NPY Y2 blocker: 15.8; NPY-Y1 PAM-ag: -21.7

What do the screens show for `Cc1ccc2c(c1)C(=O)C(=O)N2CC(=O)Nc1ccccc1NC(=O)c1ccccn1`?
NPY2 pot ag: 0.6; NPY-Y1 PAM-ag: -10.3

Results for COC(=O)c1cnn(-c2ccccc2)c1/C=N/NC(=S)Nc1ccc(Cl)cc1 ?
NPY2 pot ag: -12.2; NPY-Y1 PAM-ag: -9.6

How did COc1ccc(N/N=C(\C#N)C(=N)SCc2ccccc2)cc1 do in these assays?
NPY2 pot ag: 24.6; NPY Y1 blocker: -4.0; NPY-Y1 PAM-ag: 37.2*; NPY-Y1 pot conf: 17.6; NPY-Y2 counter: 5.5; NPY-Y1 agonist: 17.1; NPY-Y2 ag: 23.1*; CNGC inh 2: 15.3
